# In the library only some 3.9% were active in any assay of this set; here they are far more common.
# Gli-Sufu block = blocks Gli-Sufu signaling in a luciferase reporter; Sufu-KO-LIGHT fibroblasts, Gli luciferase reporter luminescence; 0.74% of 340,000 active; inhibition, % at 5 µM; AID 588413;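 active = inhibition above about 55%, limit read from the data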;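 also: 0% = DMSO-treated cells and 100% = wells with medium but no cells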
# CHOP UPR activ = activators of apoptotic arm of unfolded protein response (CHOP); CHO-CHOP luciferase reporter, UPR activation, luminescence; percent of tunicamycin response over DMSO baseline; activation, % at 10 µM; 0.34% of 330,000 active; AID 449763;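 active = at 10 µM dose, activation of 40% or more, normalized to positive control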;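 also: 100% = tunicamycin at 10 µg/mL and 0% = DMSO alone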
#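 Test system: CHO-CHOP cells, stable luciferase reporter of PERK-eIF2a-CHOP signalling | Quantity: 500 CHO-CHOP cells per well | Buffer or medium: F12 plus 10% serum | Compound dosing: 10 µM single point, 0.5% DMSO | Schedule: 6 h compound treatment, 37 °C | Signal: Luciferase luminescence | Control set: Tunicamycin high control, DMSO low control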
# XBP1 UPR activ = adaptive UPR (XBP1) activation | CHO-XBP1 luciferase reporter, IRE1-XBP1 UPR activation, luminescence; percent of tunicamycin response, DMSO as zero | activation, % at 20 µM | 0.33% of 330,000 active;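 active = versus positive control, 20 µM dose yields 30% or more activation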;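 also: 100% = tunicamycin at 10 µg/mL and 0% = DMSO only wells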
#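 Material: CHO cell line with stable XBP1 luciferase reporter; schedule: 16-18 h cell attachment at 37 °C, then 6 h compound exposure; signal: glow luminescence from Steady-Glo reagent; medium: serum-containing F12 medium, 10% FBS; benchmarks: tunicamycin 10 µg/mL and vehicle-only wells; read-out: percent activation relative to tunicamycin reference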
# 697 NFkB inh = inhibitors of the PMA/ionomycin-induced NF-kB reporter in 697 B cells; 697 B-cell NF-kB luciferase reporter, 16 h; inhibition, % at 4 µM; 0.33% of 330,000 active; in the data active = inhibition above about 35%
# CHOP inh = inhibitors of CHOP induction in ER stress response; 3.8% of 220,000 active; CHO-K1 CHOP-promoter luciferase, tunicamycin-induced, 15-18 h; inhibition, % at 10 µM;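 active = compounds that reduced the stress-induced luciferase reporter signal by more than about 70% of percent inhibition, limit read from the data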;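 also: 0% = tunicamycin plus vehicle and 100% = wells without tunicamycin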
# Jurkat NFkB inh = lowers PMA/ionomycin-induced NF-kB signal in Jurkat cells; PMA/ionomycin-induced NF-kB luciferase reporter, luminescence; inhibition, % at 4 µM; 0.53% of 330,000 active; AID 435003; in the data active = inhibition above about 50%
# CHOP inh conf = confirmation of CHOP induction inhibitors | shares compounds with CHOP inh | CHO-CHOP promoter luciferase reporter, tunicamycin-induced, luminescence | inhibition, % at 10 µM | 45% of 2,100 active | AID 504437;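 active = mean of three repeat readings of reporter signal inhibition above a set limit, cut at about 70% in these data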;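 also: 0% = tunicamycin plus vehicle and 100% = wells lacking tunicamycin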
# Starred values were filed as active, the others as inactive; . = not tested or not shown.
SMILES,Gli-Sufu block,CHOP UPR activ,XBP1 UPR activ,697 NFkB inh,CHOP inh,Jurkat NFkB inh,CHOP inh conf
O=C(N/N=C/c1c[nH]c2ccccc12)c1cc(-c2ccc(-c3ccccc3)cc2)n[nH]1,-47,29,4,-51,109*,-22,40
N#Cc1ccsc1NC(=O)CCc1ccccc1,-14,4,-2,-4,-13,-7,.
CC1C(=NO)C(C)C(c2ccccc2)NC1c1ccccc1 (configuration not stated),-1,-2,0,19,16,-18,.
CC(C)Nc1oc(-c2cccc3ccccc23)nc1C#N,-28,3,16,-48,100*,-31,19
COc1ccc2nc(NC(=O)CSc3nc(C)cc(C)n3)sc2c1,2,2,-2,0,-1,-5,.
CN(C)c1cccc(C(=O)Nc2nc3ccccc3[nH]2)c1,-37,-3,-7,-158,.,-72,.
Cc1c(-c2cccc(Cl)c2)nc2ccccc2c1C(=O)OC/C(O)=C(\C#N)c1nc2ccccc2[nH]1,-20,0,16,-15,105*,9,47
CC(C)CCn1c(O)c(N=Nc2ccccn2)c2ccccc21,10,2,3,-23,25,-10,.
COc1ccccc1C(=O)N(Cc1ccc(Cl)cc1)C1CCS(=O)(=O)C1 (configuration not stated),-1,0,-3,-1,.,-2,.
NC(=O)C1CCN(C(=O)NC2CC(=O)N(c3ccc4c(c3)OCCO4)C2)CC1 (configuration not stated),-13,-1,3,0,.,-13,.
COc1ccc(S(=O)(=O)N2CCC(NC(=O)c3cccnc3)CC2)cc1,-3,-3,0,-4,.,5,.
CCc1cccc(C)c1NC(=O)CSc1nc(-c2ccccc2F)nc2nc[nH]c12,-2,-2,0,4,108*,-24,56
N#CC(C#N)=C1C=CC=CN1/C(=C\c1ccccc1Cl)C(=O)c1ccccc1,-7,.,.,.,107*,.,125*
c1ccc(Nc2ccc3c4c(cccc24)CC3)cc1,1,-2,-1,-27,100*,-9,49
COc1ccccc1C(=O)Nc1ccc2c(c1)OCCO2,-71,3,-1,-124,-30,-100,.
COc1ccc(CN(C)C(=O)c2ccc3c(=O)n4c(nc3c2)CCC4)c(OC)c1,0,2,-2,14,.,4,.
Cc1cc(N/N=C/c2ccc(O)cc2O)nc(-c2ccccc2O)n1,1,.,.,.,101*,.,14
CC1=NOC(=O)/C1=C/c1ccc2c(c1)OCO2,5,0,-2,-6,100*,-8,-27
Cc1ccc(NC(=O)Cc2nc(-c3c[nH]c(C(=O)N4CCCC4)c3)cs2)c(C)c1,-9,-1,-3,22,.,8,.
Cc1ccc(NC(=O)COc2coc(CN3CCc4ccccc43)cc2=O)cc1Cl,-13,-1,-2,-25,.,6,.
O=C(COc1coc(CN2CCN(c3ccc(F)cc3)CC2)cc1=O)NCC1CCCO1 (configuration not stated),-4,1,-1,6,.,-3,.
COc1ccc(N(CC(=O)NCCC2=CCCCC2)S(=O)(=O)c2ccccc2)cc1OC,4,1,-3,6,25,3,.
Cc1cc(C(=O)N/N=C/c2c(C)nn(-c3ccccc3)c2C)n[nH]1,-10,0,6,-1,-12,7,.
Cc1cc(C)cc(N(CC(=O)NCC2CCCO2)C(=O)CCC(=O)Nc2nccs2)c1 (configuration not stated),-30,1,2,11,.,10,.
Cc1ccc(NC(=O)c2nc[nH]c2C(=O)N[C@@H](C)C(=O)OC(C)(C)C)cc1,-13,-1,-2,-17,97*,-18,78*
SMILES,Gli-Sufu block,CHOP UPR activ,XBP1 UPR activ,697 NFkB inh,CHOP inh,Jurkat NFkB inh,CHOP inh conf
O=C(NC(=S)Nc1ccc2oc(-c3cccnc3)nc2c1)c1cccc(Cl)c1,-2,5,1,-39,99*,-41,8
CCOc1cccc(CN2CCN(c3cccc(C(F)(F)F)c3)CC2)c1O,13,0,0,7,100*,-5,79*
Cc1ccccc1-c1nc(P(=O)(c2ccccc2)c2ccccc2)c(N2CCOCC2)o1,-6,1,-1,-14,11,-4,.
Cc1cc(-c2ccccc2)cc(=O)[nH]1,3,.,.,.,.,.,.
CCc1ccc(C2=C/C(=C/c3cccnc3)C(=O)O2)cc1,-11,0,-3,6,103*,3,-59
O=C(Nc1cccc(NC(=O)c2cccs2)c1)c1ccc(Br)o1,4,-1,-6,8,.,-15,.
CC(NC(=O)COC(=O)c1ccc2c(c1)S(=O)(=O)N=C1CCCCCN12)C12CC3CC(CC(C3)C1)C2 (configuration not stated),-1,-2,-1,13,104*,-18,-18
Cc1c(CN2CCC(CO)(CCOc3ccccc3)CC2)[nH]c2c(Cl)cccc12,9,2,22,30,105*,12,71*
Cc1ccc(C2=NN(S(=O)(=O)c3ccccc3)C(c3ccccc3O)C2)cc1 (configuration not stated),-8,.,.,.,106*,.,38
CCOC(=O)c1cccc(Nc2nc(-c3cccnc3)nc3ccccc23)c1,20,10,19,29,77*,-7,.
COc1ccc(NC(=O)c2ccc3[nH]c(C)c(C)c3c2)cc1,-35,2,-4,-10,.,-38,.
Cc1occc1-c1nnc(SCC(=O)Nc2nc(C(C)(C)C)cs2)o1,15,6,-1,-70,103*,-8,60
Cc1cc(NC(=O)c2sc(Nc3ccc(F)c(Cl)c3)nc2N)no1,-7,2,0,-8,100*,8,-32
CNC(CC(=O)c1ccc([N+](=O)[O-])cc1)C(Cl)(Cl)Cl (configuration not stated),-9,.,.,.,110*,.,-12
O=c1cc(NS(=O)(=O)c2ccccc2)nc(SCc2ccccc2Cl)[nH]1,-4,-2,-3,-6,26,0,.
COc1ccc(C(=O)/C=C2\C(=O)Nc3ccc(Br)cc32)cc1,11,.,.,.,.,.,.
CC1(C(=O)OCC(=O)Nc2cc(S(=O)(=O)N3CCOCC3)ccc2Cl)CC1(Cl)Cl (configuration not stated),-2,.,.,.,.,.,.
Cc1cccc(/C=N/Nc2ccc3ccccc3n2)c1,40,-8,-13,-214,97*,-146,99*
CCOC(=O)c1nnn2c1nc(N1CCCCC1)c1ccccc12,6,-1,8,8,5,-7,.
